Reference: article PMC12272722 (RSC Medicinal Chemistry, 2025)
Values after ≈ are worked out from the molar mass of the structure shown.

Tests used:
[1] = system: Trichophyton rubrum LM 237; assay: MIC99 by broth microdilution; assay type: cell-based; details: LM237, 168 h, read-out: MIC99 T. rubrum
Method in brief: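 T. rubrum was cultured on Sabouraud dextrose agar at 27 °C for one week. Actively growing mycelium was collected into sterile distilled water with broken coverslips as inoculum. Test compound in 5% aqueous DMSO was diluted twofold serially in SDA over 2.0 × 10−1 to 2.4 × 10−5 mg mL−1. Plates were held at 30 °C and scored visually after 7 days. Run in triplicate with solvent blanks; amphotericin B and fluconazole as references.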

[2] = literature value; cited from earlier work
[3] = Water thermodynamic solubility by HPLC; assay type: physicochemical; details: ultrapure water, 25 °C, thermodynamic from solid

MIC99 [1] | solubility at 24 h [3] | Molecule | Aqueous solubility at 25 °C [2]
100 µM (≈ 50.1 µg/mL) | – | CC(=O)c1c(O)c(C)c(O)c2c1OC1=CC(=O)C(=C(C)N[C@@H](CCCNC(=N)N)C(=O)O)C(=O)[C@]12C [(9bS,15S)-2, (1-((S)-6-Acetyl-7,9-dihydroxy-8,9b-dimethyl-1,3-dioxo-3,9b-dihydrodibenzo[b,d]furan-2(1H)-ylidene)ethyl)-L-arginine] | –
> 400 µM | – | C[C@@H]1[C@H](O)[C@@H](C)/C=C/C=C/C=C/C=C/C=C/C=C/C=C/[C@H](O[C@@H]2O[C@H](C)[C@@H](O)[C@H](N)[C@@H]2O)C[C@@H]2O[C@](O)(C[C@@H](O)C[C@@H](O)[C@H](O)CC[C@@H](O)C[C@@H](O)CC(=O)O[C@H]1C)C[C@H](O)[C@H]2C(=O)O [AmB, amphotericin B, reference compound] | –
– | – | usnic acid [UA] | <0.3 (lit.)[60] mM
400 µM (≈ 200 µg/mL) | – | CC(=O)c1c(O)c(C)c(O)c2c1OC1=CC(=O)C(=C(C)N[C@@H](CCCNC(=N)N)C(=O)O)C(=O)[C@@]12C [(9bR,15S)-2, (1-((R)-6-Acetyl-7,9-dihydroxy-8,9b-dimethyl-1,3-dioxo-3,9b-dihydrodibenzo[b,d]furan-2(1H)-ylidene)ethyl)-L-arginine] | –
> 200 µM | – | OC(Cn1cncn1)(Cn1cncn1)c1ccc(F)cc1F [FCZ, fluconazole, reference compound] | –
28 µM (≈ 12.5 µg/mL) | 150 µM (≈ 66.8 µg/mL) | COC(=O)[C@H](CO)NC(C)=C1C(=O)C=C2Oc3c(C(C)=O)c(O)c(C)c(O)c3[C@]2(C)C1=O [(9bS,15S)-1, Methyl (1-((S)-6-acetyl-7,9-dihydroxy-8,9b-dimethyl-1,3-dioxo-3,9b-dihydrodibenzo[b,d]-furan-2(1H)-ylidene)ethyl)-L-serinate] | –
450 µM (≈ 200 µg/mL) | 150 to 4700 µM (≈ 66.8 to 2090 µg/mL) | COC(=O)[C@H](CO)NC(C)=C1C(=O)C=C2Oc3c(C(C)=O)c(O)c(C)c(O)c3[C@@]2(C)C1=O [(9bR,15S)-1, Methyl (1-((R)-6-acetyl-7,9-dihydroxy-8,9b-dimethyl-1,3-dioxo-3,9b-dihydrodibenzo[b,d]furan-2(1H)-ylidene)ethyl)-L-serinate] | –
